# Reference: ChEMBL document CHEMBL2417509, “Synthesis and biological evaluation of prodigiosene conjugates of porphyrin, estrone and 4-hydroxytamoxifen” (2013)
# How the values were obtained:
# Format in all cases: functional
# T47D = assay: Cytotoxicity against human T47D cells after 2 days by sulforhodamine B assay; conditions: 48 h
# In short: (§1)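 NCI DTP NCI60 multi-dose screen (59 human tumour lines available). Cells exposed to compound over a 5-log mol/L concentration range for 2 days, then fixed and stained with sulphorhodamine B, with optical density read. Growth inhibition calculated relative to time-zero cells and untreated cells, giving GI50 (half-maximal growth inhibition concentration). Average of two replicates.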
# UO-31 = assay: Cytotoxicity against human UO31 cells after 2 days by sulforhodamine B assay; conditions: UO-31, 48 h; in short: as §1
# SF-295 = assay: Cytotoxicity against human SF295 cells after 2 days by sulforhodamine B assay; conditions: SF-295, 48 h
# In short: (§2)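 NCI60 multi-dose screen, 59 human tumour lines available. Cells exposed to compound across a 5-log mol/L concentration range for 2 days, then fixed and stained with sulphorhodamine B, optical density read. Growth inhibition calculated against time-zero control and untreated cells. GI50 derived from the dose series, average of two replicates.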
# COLO 205 = assay: Cytotoxicity against human COLO205 cells after 2 days by sulforhodamine B assay; conditions: COLO 205, 48 h; in short: as §2
# SK-MEL-5 = assay: Cytotoxicity against human SK-MEL-5 cells after 2 days by sulforhodamine B assay; conditions: SK-MEL-5, 48 h; in short: as §2
# SNB-75 = assay: Cytotoxicity against human SNB75 cells after 2 days by sulforhodamine B assay; conditions: SNB-75, 48 h; in short: as §1
# 786-0 = assay: Cytotoxicity against human 786-0 cells after 2 days by sulforhodamine B assay; conditions: 786-0, 48 h; in short: as §2
# SR = assay: Cytotoxicity against human SR cells after 2 days by sulforhodamine B assay; conditions: 48 h; in short: as §1
# SF-268 = assay: Cytotoxicity against human SF268 cells after 2 days by sulforhodamine B assay; conditions: SF-268, 48 h; in short: as §2
# KM12 = assay: Cytotoxicity against human KM12 cells after 2 days by sulforhodamine B assay; conditions: KM12, 48 h; in short: as §2
# MDA-MB-231 = assay: Cytotoxicity against human MDA-MB-231 cells after 2 days by sulforhodamine B assay; conditions: MDA-MB-231, 48 h; in short: as §2
# NCI-H322M = assay: Cytotoxicity against human NCI-H322M cells after 2 days by sulforhodamine B assay; conditions: 48 h; in short: as §2
# LOX IMVI = assay: Cytotoxicity against human LOXIMVI cells after 2 days by sulforhodamine B assay; conditions: 48 h; in short: as §2
# OVCAR-8 = assay: Cytotoxicity against human OVCAR8 cells after 2 days by sulforhodamine B assay; conditions: OVCAR-8, 48 h; in short: as §2
# OVCAR-3 = assay: Cytotoxicity against human OVCAR3 cells after 2 days by sulforhodamine B assay; conditions: OVCAR-3, 48 h; in short: as §2
# HOP-62 = assay: Cytotoxicity against human HOP62 cells after 2 days by sulforhodamine B assay; conditions: HOP-62, 48 h; in short: as §2
# MDA-MB-468 = assay: Cytotoxicity against human MDA-MB-468 cells after 2 days by sulforhodamine B assay; conditions: MDA-MB-468, 48 h; in short: as §2
# TK-10 = assay: Cytotoxicity against human TK10 cells after 2 days by sulforhodamine B assay; conditions: TK-10, 48 h; in short: as §1
# HCC 2998 = assay: Cytotoxicity against human HCC2998 cells after 2 days by sulforhodamine B assay; conditions: HCC 2998, 48 h; in short: as §2
# MOLT-4 = assay: Cytotoxicity against human MOLT4 cells after 2 days by sulforhodamine B assay; conditions: MOLT-4, 48 h; in short: as §2
# NCI-H460 = assay: Cytotoxicity against human NCI-H460 cells after 2 days by sulforhodamine B assay; conditions: NCI-H460, 48 h; in short: as §2
# RPMI-8226 = assay: Cytotoxicity against human RPMI8226 cells after 2 days by sulforhodamine B assay; conditions: RPMI-8226, 48 h; in short: as §2
# DU-145 = assay: Cytotoxicity against human DU145 cells after 2 days by sulforhodamine B assay; conditions: DU-145, 48 h; in short: as §2
# HT-29 = assay: Cytotoxicity against human HT-29 cells after 2 days by sulforhodamine B assay; conditions: HT-29, 48 h; in short: as §2
# CCRF-CEM = assay: Cytotoxicity against human CCRF-CEM cells after 2 days by sulforhodamine B assay; conditions: 48 h; in short: as §2
# SK-MEL-28 = assay: Cytotoxicity against human SK-MEL-28 cells after 2 days by sulforhodamine B assay; conditions: SK-MEL-28, 48 h; in short: as §2
# A498 = assay: Cytotoxicity against human A498 cells after 2 days by sulforhodamine B assay; conditions: A498, 48 h; in short: as §2
# HL-60(TB) = assay: Cytotoxicity against human HL-60(TB) cells after 2 days by sulforhodamine B assay; conditions: HL-60, 48 h
# In short: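 NCI60 multi-dose screen: cells exposed to compound over a 5-log mol/L concentration range for 2 days, then fixed and stained with sulphorhodamine B and optical density read. Growth inhibition calculated relative to time-zero control and untreated cells; GI50 reported as average of two replicates.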
# M14 = assay: Cytotoxicity against human M14 cells after 2 days by sulforhodamine B assay; conditions: M14, 48 h; in short: as §2
# BT-549 = assay: Cytotoxicity against human BT549 cells after 2 days by sulforhodamine B assay; conditions: BT-549, 48 h; in short: as §2
# [1] = read-out: LC50 (the source's name)
smiles,measurement,setting,value
CCC(=C(c1ccc(OCCN(C)C)cc1)c1ccc(OC(=O)CCCCC(=O)C2=C(C)/C(=C/c3[nH]c(-c4ccc[nH]4)cc3OC)N=C2C)cc1)c1ccccc1,GI50,T47D,1380 nM
same,LC50 (concentration killing 50% of cells),T47D,39.8 µM
same,TGI,T47D,6.03 µM
same,GI50,UO-31,2820 nM
same,LC50,UO-31,87.1 µM
same,TGI,UO-31,21.4 µM
same,GI50,SF-295,7.24 µM
same,LC50,SF-295,45.7 µM
same,TGI,SF-295,20.4 µM
same,GI50,COLO 205,10.7 µM
same,LC50 (concentration killing 50% of cells),COLO 205,50.1 µM
same,TGI,COLO 205,22.9 µM
same,GI50,SK-MEL-5,1620 nM
same,LC50 (concentration killing 50% of cells),SK-MEL-5,6.03 µM
same,TGI,SK-MEL-5,3.09 µM
same,GI50,SNB-75,5.25 µM
same,LC50 (concentration killing 50% of starting cells),SNB-75,44.7 µM
same,TGI,SNB-75,18.2 µM
same,GI50,786-0,4.79 µM
same,LC50 (concentration killing 50% of cells),786-0,52.5 µM
same,TGI,786-0,19 µM
same,GI50,SR,3.02 µM
same,LC50 (concentration giving 50% net cell kill),SR,> 100 µM
same,TGI,SR,20.9 µM
same,GI50,SF-268,7.76 µM
same,LC50 (concentration killing 50% of cells),SF-268,> 100 µM
same,TGI,SF-268,30.2 µM
same,GI50,KM12,3.72 µM
same,LC50,KM12,46.8 µM
same,TGI,KM12,14.4 µM
same,GI50,MDA-MB-231,2000 nM
same,LC50,MDA-MB-231,33.9 µM
same,TGI,MDA-MB-231,11.5 µM
same,GI50,NCI-H322M,13.5 µM
same,LC50 (concentration killing 50% of cells),NCI-H322M,69.2 µM
same,TGI,NCI-H322M,30.9 µM
same,GI50,LOX IMVI,2040 nM
same,LC50,LOX IMVI,43.6 µM
same,TGI,LOX IMVI,5.13 µM
same,GI50,OVCAR-8,6.61 µM
same,LC50,OVCAR-8,47.9 µM
same,TGI,OVCAR-8,19.9 µM
same,GI50,OVCAR-3,11.7 µM
same,LC50,OVCAR-3,63.1 µM
same,TGI,OVCAR-3,26.9 µM
same,GI50,HOP-62,12.3 µM
same,TGI,HOP-62,24.5 µM
same,CC50,HOP-62; [1],50.1 µM
same,GI50,MDA-MB-468,2450 nM
same,LC50,MDA-MB-468,41.7 µM
same,TGI,MDA-MB-468,14.8 µM
same,GI50,TK-10,12.9 µM
same,LC50,TK-10,50.1 µM
same,TGI,TK-10,25.1 µM
same,GI50,HCC 2998,13.2 µM
same,LC50 (50% lethal concentration),HCC 2998,53.7 µM
same,TGI,HCC 2998,26.9 µM
same,GI50,MOLT-4,1740 nM
same,TGI,MOLT-4,25.1 µM
same,CC50,MOLT-4; [1],> 100 µM
same,GI50,NCI-H460,3.98 µM
same,LC50,NCI-H460,53.7 µM
same,TGI,NCI-H460,15.5 µM
same,GI50,RPMI-8226,3.16 µM
same,LC50 (concentration killing 50% of cells present at time zero),RPMI-8226,> 100 µM
same,TGI,RPMI-8226,19 µM
same,GI50,DU-145,7.76 µM
same,LC50 (concentration killing 50% of starting cells),DU-145,50.1 µM
same,TGI,DU-145,20.9 µM
same,GI50,HT-29,3.02 µM
same,LC50,HT-29,74.1 µM
same,TGI,HT-29,14.8 µM
same,GI50,CCRF-CEM,320 nM
same,TGI,CCRF-CEM,> 100 µM
same,CC50,CCRF-CEM; [1],> 100 µM
same,GI50,SK-MEL-28,11.5 µM
same,LC50,SK-MEL-28,49 µM
same,TGI,SK-MEL-28,24 µM
same,GI50,A498,12.9 µM
same,LC50,A498,53.7 µM
same,TGI,A498,26.3 µM
same,GI50,HL-60(TB),18.2 µM
same,TGI,HL-60(TB),41.7 µM
same,CC50,HL-60(TB); [1],97.7 µM
same,GI50,M14,1820 nM
same,TGI,M14,3.98 µM
same,CC50,M14; [1],8.71 µM
same,GI50,BT-549,3.55 µM
same,LC50 (concentration killing 50% of cells present at time zero),BT-549,41.7 µM
same,TGI,BT-549,17 µM
